# Source: PMC13031150 (Acta Pharmaceutica Sinica. B, 2025)
# Key:
# [1] = tested on: KBM5-T315I-PGK1-KD, PGK1-OE and PGK1-T378P cells; assay: CCK-8 cell viability in PGK1-modified KBM5-T315I cells; type: cell-based, human; conditions: KBM5-T315I-PGK1-KD versus KBM5-T315I, 24 h
# Summary of the method: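 KBM5-T315I lines were empty-vector (NC), PGK1-overexpressing (OE), shPGK1 knockdown (KD), or KD re-transfected with PGK1-WT or PGK1-T378P cDNA. […] WT, OE, KD and T378P cells received test compound 0–80 μmol/L for […]. Viability was read by CCK-8; SEM, n = 3.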
# KBM5-T315I xenograft = assay: Subcutaneous KBM5-T315I xenograft in NOD/SCID mice; type: in vivo, mouse; conditions: CPU-216 20 mg/kg, NG52 100 mg/kg
# KBM5-T315I cells [2] = assay: Autophagy readouts; type: cell-based, human
# KBM5 cells = assay: CCK-8 cell viability assay, including SynergyFinder synergy analysis; type: cell-based, human; conditions: NG52 combined with imatinib, KBM5, 24 h, CCK-8, SynergyFinder
# Summary of the method: (§1)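 Viability was read by CCK-8. […] A second test compound, 0–80 μmol/L alone or with a TKI, was given for 12 h. δ-scores came from SynergyFinder: >10 synergy, <−10 antagonism. SEM, n = 3.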
# BCR-ABL = BCR-ABL protein level by Western blot; type: cell-based, human; conditions: KBM5-T315I, NG52 0–50 μmol/L, 24 h, dose-dependent
# [3] = tested on: VCP phosphorylation in KBM5-T315I cells; assay: VCP phosphorylation in cells; type: cell-based, human; conditions: 50 μmol/L NG52, 24 h
# Summary of the method: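 KBM5-T315I cells were treated 24 h with test compound. Lysates were immunoprecipitated with anti-VCP antibody and immunoblotted with a pan-phospho-Ser/Thr antibody.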
# VCP-KD-KBM5-T315I cells = assay: CCK-8 cell viability with synergy analysis in VCP-knockdown cells; type: cell-based, human; conditions: NG52 combined with imatinib, 24 h
# Summary of the method: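 Viability was read by CCK-8, and δ-scores were computed in SynergyFinder (>10 synergy, <−10 antagonism).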
# KBM5-T315I cells [4] = assay: CCK-8 cell viability assay, including SynergyFinder synergy analysis; type: cell-based, human
# Summary of the method: as §1
# KBM5-T315I cells [5] = assay: LDH / lactate production; type: cell-based, human; conditions: NG52 6.25–50 μmol/L, 24 h
# [6] = tested on: KBM5-T315I cells-bearing NOD/SCID mice; assay: Tail-vein KBM5-T315I leukemia model in NOD/SCID mice; type: in vivo, mouse; conditions: single agent: imatinib 100 mg/kg, CPU-216 20 mg/kg
# Summary of the method: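 Female NOD/SCID mice aged 4–6 weeks received sublethal irradiation (1.8 Gy), then KBM5-T315I cells by tail vein within 24 h. After 7 days of engraftment, dosing was on alternate days for 4 weeks, with saline as vehicle. Peripheral-blood human CD45⁺ cells were measured by flow cytometry, along with spleen weight and Kaplan–Meier survival. SEM, n ≥ 3.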
# [7] = KBM5-T315I, Western blot, NG52 dose-dependent, CPU-216 0–6 μmol/L, 0–12 h
smiles,measurement,setting,value
Cc1ccc(C(=O)Nc2ccc(CN3CCN(C)CC3)c(C(F)(F)F)c2)cc1C#Cc1cnc2cccnn12 [ponatinib],Sensitivity of PGK1-knockdown cells to the TKI,[1],increased sensitivity
CC(C)n1cnc2c(Nc3cccc(Cl)c3)nc(NCCO)nc21 [NG52],LC3B-II expression in tumor (immunofluorescence),KBM5-T315I xenograft; imatinib 100 mg/kg,increased
same,SQSTM1 expression in tumor (immunofluorescence),KBM5-T315I xenograft; imatinib 100 mg/kg,decreased
same,Tumor proliferation (Ki-67 staining),KBM5-T315I xenograft; imatinib 100 mg/kg,significantly reduced
same,Tumor volume,"KBM5-T315I xenograft; intragastric every 48 h, 21 days",reduce
same,Formation of LC3 puncta,KBM5-T315I cells [2]; KBM5-T315I transfected with GFP-LC3B,promote
same,Beclin 1 ubiquitination,"KBM5-T315I cells [2]; KBM5-T315I, NG52 50 μmol/L with 10 μmol/L MG132, 24 h",decreased
same,Beclin 1 expression and LC3B-II/LC3B-I ratio,KBM5-T315I cells [2]; [7],increased
same,SQSTM1 expression,KBM5-T315I cells [2]; [7],reducing
same,Autophagic vesicles (transmission electron microscopy),"KBM5-T315I cells [2]; KBM5-T315I, NG52 50 μmol/L, CPU-216 6 μmol/L",marked increase
same,Synergy score (δ-score),KBM5 cells,−7.32
same,BCR-ABL expression,BCR-ABL,reduced
same,VCP phosphorylation levels,[3],reduction
same,Synergy score (δ-score),VCP-KD-KBM5-T315I cells,7.57
same,"Inhibitory effect on cell viability, KBM5-T315I versus KBM5","KBM5-T315I cells [4]; 0–400 μmol/L, 24 h, CCK-8",better inhibitory effect on KBM5-T315I
same,Synergy score,"KBM5-T315I cells [4]; NG52 combined with imatinib, KBM5-T315I pretreated with 3 μmol/L PKM2-IN-1",15.16
same,Synergy score (δ-score),"KBM5-T315I cells [4]; NG52 combined with imatinib, NC (empty vector control) KBM5-T315I cells, 24 h",15.66
same,Synergy score (δ-score),"KBM5-T315I cells [4]; NG52 combined with ponatinib, KBM5-T315I, 24 h, CCK-8, SynergyFinder",10.11
same,Effect on LDH levels,KBM5-T315I cells [5],no significant effect
CC1=C(CSC(=S)N2CCCCC2)C(=O)c2ccccc2C1=O [PKM2-IN-1],Effect on proliferation,"KBM5-T315I cells [4]; 3 μmol/L, 24 h, CCK-8, KBM5-T315I",did not affect
same,Synergy score,"KBM5-T315I cells [4]; PKM2-IN-1 combined with imatinib, KBM5-T315I",−4.49
Cc1ccc(NC(=O)c2ccc(CN3CCN(C)CC3)cc2)cc1Nc1nccc(-c2cccnc2)n1 [imatinib],Sensitivity of PGK1-knockdown cells to the TKI,[1],increased sensitivity
same,Reduction of proportion of cells in the blood (HuCD45),[6],less pronounced
same,Splenomegaly,[6],alleviated
